Active and inactive are the calls of the source. No cut-off for these calls is given here.
Tests used:
Homo sapiens [1] = species: Homo sapiens; assay: Inhibition of esterase mediated-hydrolysis of tenofovir disoproxil fumarate in human intestinal sub cellular fraction S9 at 2 uM after 30 mins
Outline: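 Reactions were stopped at 30 and 60 min with 67% acetonitrile, and TDF was measured by LC/MS/MS. Degradation rate came from a single-exponential fit, expressed as percent inhibition versus DMSO. Duplicates; three to six independent experiments.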

[2] = molecular target: ATP-dependent translocase ABCB1 (Homo sapiens, UniProt P08183); assay: Inhibition of human MDR1-dependent accumulation of calcein-AM expressed in MDCK2 cells; format: cell-based, MDCK-II; conditions: for Activity: human, mdck-ii
Outline: (§1)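 Parental and MDR1-transfected MDCKII cells received calcein-AM together with PI (seven twofold dilutions from 50 µM, no serum proteins). Intracellular calcein fluorescence was read in a 96-well format. Percent increase in fluorescence was fitted to a hyperbolic curve for IC50. Duplicates; 3–10 independent assays.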

Homo sapiens [3] = assay: Effect on tenofovir disoproxil fumarate metabolism in ritonavir booster drug treated healthy human assessed as change in plasma Cmin of tenofovir at 1000 mg, po, BID co-administered with 300 mg once daily dose of tenofovir disoproxil fumarate; format: ADME, organism-based; conditions: in vivo
Homo sapiens [4] = assay: Effect on tenofovir disoproxil fumarate metabolism in ritonavir booster drug treated healthy human assessed as change in plasma Cmax of tenofovir at 1000 mg, po, BID co-administered with 300 mg once daily dose of tenofovir disoproxil fumarate; format: ADME, organism-based; conditions: in vivo
Caco-2 [5] = assay: Increase in P-glycoprotein-mediated tenofovir disoproxil fumarate permeation from apical to basolateral side of human Caco-2 cells at 20 uM; format: cell-based
Outline: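 Caco-2 monolayers were preincubated 30 min with 20 µM PI in transport buffer, then given fresh buffer with inhibitor plus TDF on the apical side. […] Duplicates; mean ± SD of three independent experiments.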

Homo sapiens [6] = assay: Effect on tenofovir disoproxil fumarate metabolism in ritonavir booster drug treated healthy human assessed as change in plasma AUC of tenofovir at 1000 mg, po, BID co-administered with 300 mg once daily dose of tenofovir disoproxil fumarate; format: ADME, organism-based; conditions: in vivo
[7] = molecular target: T1, MDR1 (ABCB1, P-glycoprotein) (Homo sapiens, UniProt P08183); assay: Inhibition of human MDR1-dependent accumulation of calcein-AM expressed in MDCK2 cells at 50 uM; format: cell-based, MDCK-II; parameters: activity at 50 µM: scale not given: the % may be the effect or the level left; conditions: MDCK2 cells expressing human MDR1, probe calcein-AM; outline: as §1
Homo sapiens [8] = assay: Effect on tenofovir disoproxil fumarate metabolism in ritonavir booster drug treated healthy human assessed as change in plasma Cmin of tenofovir at 300 mg, po, BID co-administered with 300 mg once daily dose of tenofovir disoproxil fumarate; format: ADME, organism-based; conditions: in vivo
Homo sapiens [9] = assay: Effect on tenofovir disoproxil fumarate metabolism in ritonavir booster drug treated healthy human assessed as change in plasma AUC of tenofovir at 300 mg, po, BID co-administered with 300 mg once daily dose of tenofovir disoproxil fumarate; format: ADME, organism-based; conditions: in vivo
Homo sapiens [10] = assay: Effect on tenofovir disoproxil fumarate metabolism in ritonavir booster drug treated healthy human assessed as change in plasma Cmax of tenofovir at 300 mg, po, BID co-administered with 300 mg once daily dose of tenofovir disoproxil fumarate; format: ADME, organism-based; conditions: in vivo
Homo sapiens [11] = assay: Effect on tenofovir disoproxil fumarate metabolism in ritonavir booster drug treated healthy human assessed as change in plasma Cmax of tenofovir at 500 mg, po, BID co-administered with 300 mg once daily dose of tenofovir disoproxil fumarate; format: ADME, organism-based; conditions: in vivo
Homo sapiens [12] = assay: Effect on tenofovir disoproxil fumarate metabolism in ritonavir booster drug treated healthy human assessed as change in plasma Cmax of tenofovir at 750 mg, po, BID co-administered with 300 mg once daily dose of tenofovir disoproxil fumarate; format: ADME, organism-based; conditions: in vivo
Homo sapiens [13] = assay: Effect on tenofovir disoproxil fumarate metabolism in ritonavir booster drug treated healthy human assessed as change in plasma Cmax of tenofovir at 800 mg, po, TID co-administered with 300 mg once daily dose of tenofovir disoproxil fumarate; format: ADME, organism-based; conditions: in vivo
[14] = molecular target: T1, MDR1 (ABCB1, P-glycoprotein); assay: Inhibition of human MDR1-dependent accumulation of calcein-AM expressed in MDCK2 cells at 20 uM; format: cell-based, MDCK-II; conditions: MDCK2 cells expressing human MDR1, probe calcein-AM
Homo sapiens [15] = assay: Effect on tenofovir disoproxil fumarate metabolism in ritonavir booster drug treated healthy human assessed as change in plasma Cmin of tenofovir at 1250 mg, po, BID co-administered with 300 mg once daily dose of tenofovir disoproxil fumarate; format: ADME, organism-based; conditions: in vivo
Homo sapiens [16] = assay: Effect on tenofovir disoproxil fumarate metabolism in ritonavir booster drug treated healthy human assessed as change in plasma AUC of tenofovir at 300 mg, po, QD co-administered with 300 mg once daily dose of tenofovir disoproxil fumarate; format: ADME, organism-based; conditions: in vivo
Homo sapiens [17] = assay: Effect on tenofovir disoproxil fumarate metabolism in ritonavir booster drug treated healthy human assessed as change in plasma Cmax of tenofovir at 300 mg, po, QD co-administered with 300 mg once daily dose of tenofovir disoproxil fumarate; format: ADME, organism-based; conditions: in vivo
Homo sapiens [18] = assay: Effect on tenofovir disoproxil fumarate metabolism in ritonavir booster drug treated healthy human assessed as change in plasma Cmin of tenofovir at 300 mg, po, QD co-administered with 300 mg once daily dose of tenofovir disoproxil fumarate; format: ADME, organism-based; conditions: in vivo
Homo sapiens [19] = assay: Effect on tenofovir disoproxil fumarate metabolism in ritonavir booster drug treated healthy human assessed as change in plasma Cmax of tenofovir at 1400 mg, po, BID co-administered with 300 mg once daily dose of tenofovir disoproxil fumarate; format: ADME, organism-based; conditions: in vivo
Homo sapiens [20] = assay: Effect on tenofovir disoproxil fumarate metabolism in ritonavir booster drug treated healthy human assessed as change in plasma AUC of tenofovir at 1400 mg, po, BID co-administered with 300 mg once daily dose of tenofovir disoproxil fumarate; format: ADME, organism-based; conditions: in vivo
Homo sapiens [21] = assay: Effect on tenofovir disoproxil fumarate metabolism in ritonavir booster drug treated healthy human assessed as change in plasma Cmax of tenofovir at 700 mg, po, BID co-administered with 300 mg once daily dose of tenofovir disoproxil fumarate; format: ADME, organism-based; conditions: in vivo
Homo sapiens [22] = assay: Effect on tenofovir disoproxil fumarate metabolism in ritonavir booster drug treated healthy human assessed as change in plasma Cmin of tenofovir at 1400 mg, po, BID co-administered with 300 mg once daily dose of tenofovir disoproxil fumarate; format: ADME, organism-based; conditions: in vivo
Caco-2 [23] = assay: Increase in P-glycoprotein-mediated forward permeation of tenofovir disoproxil fumarate in human Caco-2 cells at 2 uM; format: cell-based
Homo sapiens [24] = assay: Effect on tenofovir disoproxil fumarate metabolism in HIV infected patient assessed as change in plasma Cmax of tenofovir at 400 mg, po, BID co-administered with 300 mg once daily dose of tenofovir disoproxil fumarate; format: ADME, organism-based; conditions: in vivo
Homo sapiens [25] = assay: Effect on tenofovir disoproxil fumarate metabolism in HIV infected patient assessed as change in plasma Cmin of tenofovir at 400 mg, po, BID co-administered with 300 mg once daily dose of tenofovir disoproxil fumarate; format: ADME, organism-based; conditions: in vivo
Homo sapiens [26] = assay: Effect on tenofovir disoproxil fumarate metabolism in ritonavir booster drug treated HIV infected patient assessed as change in plasma AUC of tenofovir at 400 mg, po, BID co-administered with 300 mg once daily dose of tenofovir disoproxil fumarate; format: ADME, organism-based; conditions: in vivo
Caco-2 [27] = assay: Ratio of permeability from basolateral to apical side over apical to basolateral side in human Caco-2 cells at 1 uM; format: ADME, cell-based; conditions: caco-2, 1 µM
Outline: (§2)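 Confluent Caco-2 monolayers dosed with TDF (1–1,000 µM) on the apical or basolateral side at 37°C, 5% CO2. […] Efflux ratio = B-to-A Papp / A-to-B Papp. Two independent experiments in duplicate.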

Homo sapiens [28] = species: Homo sapiens; assay: Inhibition of esterase mediated-hydrolysis of tenofovir disoproxil fumarate in human intestinal sub cellular fraction S9 assessed as rate of tenofovir disoproxil fumarate degradation at 50 uM after 30 mins
Outline: (§3)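 Human intestinal S9 at 1 mg/ml protein; TDF 2 µM incubated with or without inhibitor (10, 50 or 100 µM) at 37°C in duplicate. Reactions were stopped at 30 and 60 min with 67% acetonitrile, protein removed by centrifugation, and TDF measured by LC/MS/MS. The degradation rate came from a single-exponential-decay fit.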

Homo sapiens [29] = species: Homo sapiens; assay: Inhibition of esterase mediated-hydrolysis of tenofovir disoproxil fumarate in human intestinal sub cellular fraction S9 assessed as rate of tenofovir disoproxil fumarate degradation at 100 uM after 30 mins; outline: as §3
Homo sapiens [30] = species: Homo sapiens; assay: Inhibition of esterase mediated-hydrolysis of tenofovir disoproxil fumarate in human intestinal sub cellular fraction S9 assessed as rate of tenofovir disoproxil fumarate degradation at 10 uM after 30 mins; outline: as §3
Caco-2 [31] = assay: Increase in P-glycoprotein-mediated forward permeation of tenofovir disoproxil fumarate in human Caco-2 cells at 10 uM; format: cell-based
Caco-2 [32] = assay: Ratio of permeability from basolateral to apical side over apical to basolateral side in human Caco-2 cells at 1000 uM; format: ADME, cell-based; conditions: caco-2, 1000 µM; outline: as §2

T1 sequence (P08183 whole entry): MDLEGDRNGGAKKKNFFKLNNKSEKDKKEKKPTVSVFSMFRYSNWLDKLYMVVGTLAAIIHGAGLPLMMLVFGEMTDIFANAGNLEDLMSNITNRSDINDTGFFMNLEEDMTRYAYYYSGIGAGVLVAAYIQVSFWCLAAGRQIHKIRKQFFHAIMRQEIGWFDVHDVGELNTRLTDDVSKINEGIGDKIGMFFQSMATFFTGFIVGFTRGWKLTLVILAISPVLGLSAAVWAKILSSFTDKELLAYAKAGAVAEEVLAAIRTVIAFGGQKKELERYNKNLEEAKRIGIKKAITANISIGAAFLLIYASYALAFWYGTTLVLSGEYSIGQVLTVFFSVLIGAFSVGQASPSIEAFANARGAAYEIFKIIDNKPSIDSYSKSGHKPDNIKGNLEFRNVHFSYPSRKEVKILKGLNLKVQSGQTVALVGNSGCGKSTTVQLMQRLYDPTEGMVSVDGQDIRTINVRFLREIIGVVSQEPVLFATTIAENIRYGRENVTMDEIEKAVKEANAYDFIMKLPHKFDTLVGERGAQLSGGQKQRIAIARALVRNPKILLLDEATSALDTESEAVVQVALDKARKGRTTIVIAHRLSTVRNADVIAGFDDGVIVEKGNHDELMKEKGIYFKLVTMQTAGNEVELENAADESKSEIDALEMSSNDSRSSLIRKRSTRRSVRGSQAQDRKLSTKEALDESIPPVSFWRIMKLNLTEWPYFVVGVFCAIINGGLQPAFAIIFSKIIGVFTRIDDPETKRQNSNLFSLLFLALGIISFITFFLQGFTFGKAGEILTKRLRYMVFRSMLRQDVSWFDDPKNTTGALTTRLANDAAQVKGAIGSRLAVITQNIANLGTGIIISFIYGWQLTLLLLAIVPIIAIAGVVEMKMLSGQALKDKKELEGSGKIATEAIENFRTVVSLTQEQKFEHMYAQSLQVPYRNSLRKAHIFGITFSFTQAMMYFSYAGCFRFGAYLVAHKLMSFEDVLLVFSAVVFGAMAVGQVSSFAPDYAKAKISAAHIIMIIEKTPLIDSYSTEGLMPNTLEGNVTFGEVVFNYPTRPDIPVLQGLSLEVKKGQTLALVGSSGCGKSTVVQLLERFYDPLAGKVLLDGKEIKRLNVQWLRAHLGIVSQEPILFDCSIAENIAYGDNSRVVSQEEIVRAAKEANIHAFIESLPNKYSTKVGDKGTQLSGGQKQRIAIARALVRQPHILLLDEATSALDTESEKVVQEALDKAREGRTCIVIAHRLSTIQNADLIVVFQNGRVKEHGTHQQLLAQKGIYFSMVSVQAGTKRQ
ATP-dependent translocase ABCB1, sequence (P08183 whole entry): as above

SMILES: CC(C)(C)NC(=O)[C@@H]1C[C@@H]2CCCC[C@@H]2CN1C[C@@H](O)[C@H](Cc1ccccc1)NC(=O)[C@H](CC(N)=O)NC(=O)c1ccc2ccccc2n1
- Activity (Homo sapiens [1]): Active
- Activity [2]: Dose-dependent effect
- Activity (Homo sapiens [3]): 23%
- Activity (Homo sapiens [4]): 15%
- Activity (Caco-2 [5]): Active
- Activity (Homo sapiens [6]): 14%

SMILES: CC(C)CN(C[C@@H](O)[C@H](Cc1ccccc1)NC(=O)O[C@H]1CCOC1)S(=O)(=O)c1ccc(N)cc1
- Activity (Homo sapiens [1]): Active
- inhibition at 50 µM [7]: ≤ 25%

SMILES: CC(C)CN(C[C@@H](O)[C@H](Cc1ccccc1)NC(=O)O[C@H]1CO[C@H]2OCC[C@H]21)S(=O)(=O)c1ccc(N)cc1
- inhibition (Homo sapiens [1]): < 40%
- Activity (Homo sapiens [8]): 37%
- IC50 [2]: > 100 µM
- Activity (Homo sapiens [9]): 22%
- Activity (Homo sapiens [10]): 24%
- activity at 50 µM ([7]; read-out: Activity): 15%

SMILES: CCC[C@@]1(CCc2ccccc2)CC(O)=C([C@H](CC)c2cccc(NS(=O)(=O)c3ccc(C(F)(F)F)cn3)c2)C(=O)O1
- Activity (Homo sapiens [11]): -23%
- Activity (Homo sapiens [12]): -38%

SMILES: CC(C)(C)NC(=O)[C@@H]1CN(Cc2cccnc2)CCN1C[C@@H](O)C[C@@H](Cc1ccccc1)C(=O)N[C@H]1c2ccccc2C[C@H]1O.O
- inhibition (Homo sapiens [1]): < 40%
- Activity (Homo sapiens [13]): 14%
- inhibition at 50 µM [7]: ≤ 25%

SMILES: Cc1c(O)cccc1C(=O)N[C@@H](CSc1ccccc1)[C@H](O)CN1C[C@H]2CCCC[C@H]2C[C@H]1C(=O)NC(C)(C)C
- inhibition at 20 µM [14]: 50%
- Activity (Homo sapiens [1]): Active
- Activity [2]: Dose-dependent effect
- Activity (Homo sapiens [15]): 9%

SMILES: CC(C)c1nc(CN(C)C(=O)N[C@H](C(=O)N[C@@H](Cc2ccccc2)C[C@H](O)[C@H](Cc2ccccc2)NC(=O)OCc2cncs2)C(C)C)cs1
- Activity (Homo sapiens [1]): Active
- Activity (Caco-2 [5]): Active

SMILES: COC(=O)N[C@H](C(=O)N[C@@H](Cc1ccccc1)[C@@H](O)CN(Cc1ccc(-c2ccccn2)cc1)NC(=O)[C@@H](NC(=O)OC)C(C)(C)C)C(C)(C)C [ATAZANAVIR]
- Activity (Homo sapiens [1]): Active
- Activity (Homo sapiens [16]): 37%
- IC50 [2]: 67.8 µM
- Activity [2]: Dose-dependent effect
- Activity (Homo sapiens [17]): 34%
- Activity (Homo sapiens [18]): 29%
- Activity (Caco-2 [5]): Active

SMILES: Cc1nc(COc2ccc(C[C@H](NC(=O)O[C@H]3CO[C@H]4OCC[C@H]43)[C@H](O)CN(CC(C)C)S(=O)(=O)c3ccc4c(c3)OCO4)cc2)cs1 [BRECANAVIR]
- inhibition at 20 µM [14]: 50%
- inhibition (Homo sapiens [1]): Active
- IC50 [2]: 24.1 µM
- Activity [2]: Dose-dependent effect
- Activity (Homo sapiens [9]): 32%
- Activity (Homo sapiens [10]): 24%

SMILES: CC(C)CN(C[C@@H](OP(=O)(O)O)[C@H](Cc1ccccc1)NC(=O)O[C@H]1CCOC1)S(=O)(=O)c1ccc(N)cc1 [FOSAMPRENAVIR]
- Activity (Homo sapiens [19]): -25%
- Activity (Homo sapiens [20]): -15%
- Activity (Homo sapiens [21]): -18%
- Activity (Homo sapiens [22]): -12%

SMILES: Cc1cccc(C)c1OCC(=O)N[C@@H](Cc1ccccc1)[C@@H](O)C[C@H](Cc1ccccc1)NC(=O)[C@H](C(C)C)N1CCCNC1=O [LOPINAVIR]
- Activity (Caco-2 [23]): 100%
- inhibition at 20 µM [14]: 50%
- Activity (Homo sapiens [24]): 15%
- Activity (Homo sapiens [1]): Active
- Activity [2]: Dose-dependent effect
- Activity (Homo sapiens [25]): 51%
- Activity (Homo sapiens [26]): 32%
- Activity (Caco-2 [5]): Active

SMILES: CC(C)OC(=O)OCOP(=O)(CO[C@H](C)Cn1cnc2c(N)ncnc21)OCOC(=O)OC(C)C.O=C(O)/C=C/C(=O)O [TENOFOVIR DISOPROXIL FUMARATE]
- fold change (FC) (Caco-2 [23]): 2.5
- Ratio (Caco-2 [27]): 25
- Activity (Homo sapiens [28]): 0.016 min⁻¹
- Activity (Homo sapiens [29]): 0.012 min⁻¹
- Activity (Homo sapiens [30]): 0.021 min⁻¹
- fold change (FC) (Caco-2 [31]): 1.4
- Ratio (Caco-2 [32]): 2.6

Reference: ChEMBL document CHEMBL1153836, “Effects of human immunodeficiency virus protease inhibitors on the intestinal absorption of tenofovir disoproxil fumarate in vitro” (Antimicrob Agents Chemother, 2007)
